From ChEMBL document CHEMBL3044643, “Chemical composition and antifungal activity of Arnica longifolia, Aster hesperius, and Chrysothamnus nauseosus essential oils” (2007)
Activity calls are given as the source filed them. No cut-off for these calls is given here.

Experiments:
Colletotrichum fragariae [1] = test: Antifungal activity against Colletotrichum fragariae assessed as size of growth inhibitory zone at concentration of 2 mM in volume of 12 ul of acetone measured after 4 days by TLC based direct bioautography assay; assay type: functional
Summary of the method: (§1)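 Direct TLC bioautography on silica plates, dose–response from 2 to 12 µL of a 2 mM solution spotted per plate. Benomyl, cyprodinil, azoxystrobin and captan served as standards at 2 µL of 2 mM in ethanol. Inhibitory zone size was measured 4 days after treatment. Experiments were repeated multiple times, and mean zones were compared by ANOVA with Fisher's protected LSD (P 0.05).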

[2] = system: Colletotrichum gloeosporioides; test: Antifungal activity against Colletotrichum gloeosporioides assessed as size of growth inhibitory zone at concentration of 2 mM in volume of 6 ul of acetone measured after 4 days by TLC based direct bioautography assay; assay type: functional; summary of the method: as §1
Colletotrichum acutatum [3] = test: Antifungal activity against Colletotrichum acutatum assessed as growth inhibition at 0.3 to 30 uM after 72 hr by 96-well microdilution broth assay; assay type: functional, organism-based
Summary of the method: (§2)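 96-well microdilution broth dose–response. Final treatment concentrations were 0.3, 3.0 and 30.0 µM, alongside an azoxystrobin fungicide standard. Plates were lidded and incubated in a growth chamber, and growth was read as absorbance at 620 nm. Each concentration was run in duplicate, with three independent experiments. Results are reported as mean growth inhibition with standard errors for each fungus and dose.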

Colletotrichum acutatum [4] = test: Antifungal activity against Colletotrichum acutatum assessed as size of growth inhibitory zone at concentration of 2 mM in volume of 4 ul of acetone measured after 4 days by TLC based direct bioautography assay; assay type: functional; summary of the method: as §1
[5] = system: Colletotrichum gloeosporioides; test: Antifungal activity against Colletotrichum gloeosporioides assessed as size of growth inhibitory zone at concentration of 2 mM in volume of 12 ul of acetone measured after 4 days by TLC based direct bioautography assay; assay type: functional; summary of the method: as §1
Phomopsis obscurans = test: Antifungal activity against Phomopsis obscurans assessed as growth inhibition at 0.3 to 30 uM after 72 hr by 96-well microdilution broth assay; assay type: functional, organism-based; conditions: Paraphomopsis obscurans; summary of the method: as §2
Colletotrichum acutatum [6] = test: Antifungal activity against Colletotrichum acutatum assessed as size of growth inhibitory zone at concentration of 2 mM in volume of 8 ul of acetone measured after 4 days by TLC based direct bioautography assay; assay type: functional; summary of the method: as §1
Colletotrichum acutatum [7] = test: Antifungal activity against Colletotrichum acutatum assessed as size of growth inhibitory zone at concentration of 2 mM in volume of 2 ul of acetone measured after 4 days by TLC based direct bioautography assay; assay type: functional; summary of the method: as §1
[8] = system: Colletotrichum gloeosporioides; test: Antifungal activity against Colletotrichum gloeosporioides assessed as growth inhibition at 0.3 to 30 uM after 72 hr by 96-well microdilution broth assay; assay type: functional, organism-based; summary of the method: as §2
Colletotrichum fragariae [9] = test: Antifungal activity against Colletotrichum fragariae assessed as size of growth inhibitory zone at concentration of 2 mM in volume of 10 ul of acetone measured after 4 days by TLC based direct bioautography assay; assay type: functional; summary of the method: as §1
Colletotrichum fragariae [10] = test: Antifungal activity against Colletotrichum fragariae assessed as size of growth inhibitory zone at concentration of 2 mM in volume of 4 ul of acetone measured after 4 days by TLC based direct bioautography assay; assay type: functional; summary of the method: as §1
Colletotrichum fragariae [11] = test: Antifungal activity against Colletotrichum fragariae assessed as growth inhibition at 0.3 to 30 uM after 72 hr by 96-well microdilution broth assay; assay type: functional, organism-based; summary of the method: as §2
[12] = system: Colletotrichum gloeosporioides; test: Antifungal activity against Colletotrichum gloeosporioides assessed as size of growth inhibitory zone at concentration of 2 mM in volume of 4 ul of acetone measured after 4 days by TLC based direct bioautography assay; assay type: functional; summary of the method: as §1
[13] = system: Colletotrichum gloeosporioides; test: Antifungal activity against Colletotrichum gloeosporioides assessed as size of growth inhibitory zone at concentration of 2 mM in volume of 8 ul of acetone measured after 4 days by TLC based direct bioautography assay; assay type: functional; summary of the method: as §1
Botrytis cinerea [14] = test: Antifungal activity against Botryotinia fuckeliana assessed as growth inhibition at 3.0 uM after 72 hr by 96-well microdilution broth assay; assay type: functional; conditions: read-out: GI; summary of the method: as §2
Fusarium oxysporum = test: Antifungal activity against Fusarium oxysporum assessed as growth inhibition at 0.3 to 30 uM after 72 hr by 96-well microdilution broth assay; assay type: functional, organism-based; summary of the method: as §2
Colletotrichum acutatum [15] = test: Antifungal activity against Colletotrichum acutatum assessed as size of growth inhibitory zone at concentration of 2 mM in volume of 12 ul of acetone measured after 4 days by TLC based direct bioautography assay; assay type: functional; summary of the method: as §1
[16] = system: Colletotrichum gloeosporioides; test: Antifungal activity against Colletotrichum gloeosporioides assessed as size of growth inhibitory zone at concentration of 2 mM in volume of 10 ul of acetone measured after 4 days by TLC based direct bioautography assay; assay type: functional; summary of the method: as §1
Colletotrichum acutatum [17] = test: Antifungal activity against Colletotrichum acutatum assessed as size of growth inhibitory zone at concentration of 2 mM in volume of 10 ul of acetone measured after 4 days by TLC based direct bioautography assay; assay type: functional; summary of the method: as §1
Botrytis cinerea [18] = test: Antifungal activity against Botryotinia fuckeliana assessed as growth inhibition at 0.3 uM after 72 hr by 96-well microdilution broth assay; assay type: functional; conditions: read-out: GI; summary of the method: as §2
[19] = system: Colletotrichum gloeosporioides; test: Antifungal activity against Colletotrichum gloeosporioides assessed as size of growth inhibitory zone at concentration of 2 mM in volume of 2 ul of acetone measured after 4 days by TLC based direct bioautography assay; assay type: functional; summary of the method: as §1
Colletotrichum fragariae [20] = test: Antifungal activity against Colletotrichum fragariae assessed as size of growth inhibitory zone at concentration of 2 mM in volume of 8 ul of acetone measured after 4 days by TLC based direct bioautography assay; assay type: functional; summary of the method: as §1
Colletotrichum fragariae [21] = test: Antifungal activity against Colletotrichum fragariae assessed as size of growth inhibitory zone at concentration of 2 mM in volume of 2 ul of acetone measured after 4 days by TLC based direct bioautography assay; assay type: functional; summary of the method: as §1
Colletotrichum acutatum [22] = test: Antifungal activity against Colletotrichum acutatum assessed as size of growth inhibitory zone at concentration of 2 mM in volume of 6 ul of acetone measured after 4 days by TLC based direct bioautography assay; assay type: functional; summary of the method: as §1
Colletotrichum fragariae [23] = test: Antifungal activity against Colletotrichum fragariae assessed as size of growth inhibitory zone at concentration of 2 mM in volume of 6 ul of acetone measured after 4 days by TLC based direct bioautography assay; assay type: functional; summary of the method: as §1
Colletotrichum fragariae [24] = test: Antifungal activity against Colletotrichum fragariae assessed as size of growth inhibitory zone at concentration of 2 mM in volume of 2 ul of EtOH measured after 4 days by TLC based direct bioautography assay; assay type: functional
Summary of the method: (§3)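 Direct TLC bioautography on silica plates against Colletotrichum species. Technical-grade fungicide standards (without formulation) were spotted at 2 µL of 2 mM in 95% ethanol. Inhibitory zone size was read 4 days after treatment. Diffuse zones were taken to mark suppressive activity. Values are means and standard deviations of zone size, with means separated by ANOVA and Fisher's protected LSD (P = 0.05).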

[25] = system: Colletotrichum gloeosporioides; test: Antifungal activity against Colletotrichum gloeosporioides assessed as diffuse inhibitory zone at concentration of 2 mM in volume of 2 ul of EtOH measured after 4 days by TLC based direct bioautography assay; assay type: functional, organism-based; summary of the method: as §3
Colletotrichum acutatum [26] = test: Antifungal activity against Colletotrichum acutatum assessed as diffuse inhibitory zone at concentration of 2 mM in volume of 2 ul of EtOH measured after 4 days by TLC based direct bioautography assay; assay type: functional, organism-based; summary of the method: as §3
Colletotrichum acutatum [27] = test: Antifungal activity against Colletotrichum acutatum assessed as size of growth inhibitory zone at concentration of 2 mM in volume of 2 ul of EtOH measured after 4 days by TLC based direct bioautography assay; assay type: functional; summary of the method: as §3
[28] = system: Colletotrichum gloeosporioides; test: Antifungal activity against Colletotrichum gloeosporioides assessed as size of growth inhibitory zone at concentration of 2 mM in volume of 2 ul of EtOH measured after 4 days by TLC based direct bioautography assay; assay type: functional; summary of the method: as §3
Botrytis cinerea [29] = test: Antifungal activity against Botryotinia fuckeliana assessed as growth inhibition at 30 uM by 96-well microdilution broth assay; assay type: functional; conditions: read-out: GI; summary of the method: as §2

CC(C)=CCC[C@](C)(O)[C@@H]1CC=C(C)CC1 (relative stereo) [LEVOMENOL] was tested, and the Activity (Colletotrichum fragariae [1]) was 11.5 mm, the Activity [2] was 7.5 mm and the “growth inhibition (GI)” value (Colletotrichum acutatum [3]) was “inactive”. For the same molecule, the Activity (Colletotrichum acutatum [4]) was 8 mm, the Activity [5] was 11.5 mm and the “growth inhibition (GI)” value (Phomopsis obscurans) was “inactive”. For the same molecule, the Activity (Colletotrichum acutatum [6]) was 7.5 mm, the Activity (Colletotrichum acutatum [7]) was 5.5 mm and the “growth inhibition (GI)” value [8] was “inactive”. The Activity (Colletotrichum fragariae [9]) was 9.5 mm, the Activity (Colletotrichum fragariae [10]) was 6.5 mm and the “growth inhibition (GI)” value (Colletotrichum fragariae [11]) was “inactive”. It also gave an Activity [12] of 5.5 mm, an Activity [13] of 8 mm and an inhibition of growth at 3 µM (Botrytis cinerea [14]) of 47.3%. For the same molecule, the “growth inhibition (GI)” value (Fusarium oxysporum) was “inactive”, the Activity (Colletotrichum acutatum [15]) was 11 mm and the Activity [16] was 9 mm. For the same molecule, the Activity (Colletotrichum acutatum [17]) was 9.5 mm, the inhibition of growth at 0.3 µM (Botrytis cinerea [18]) was 46.5% and the Activity [19] was 5 mm. The Activity (Colletotrichum fragariae [20]) was 8 mm, the Activity (Colletotrichum fragariae [21]) was 5 mm and the Activity (Colletotrichum acutatum [22]) was 7.5 mm. It also gave an Activity (Colletotrichum fragariae [23]) of 7 mm.

CO/C=C(/C(=O)OC)c1ccccc1Oc1cc(Oc2ccccc2C#N)ncn1 [AZOXYSTROBIN] was tested, and the Activity (Colletotrichum fragariae [24]) was 23 mm, the inhibition [25] was “Active” and the inhibition (Colletotrichum acutatum [26]) was “Active”.

For CCCCNC(=O)n1c(NC(=O)OC)nc2ccccc21 [BENOMYL], the Activity (Colletotrichum fragariae [24]) was 21.3 mm, the inhibition [25] was “Active” and the inhibition (Colletotrichum acutatum [26]) was “Active”.

C=C1CCC[C@]2(C)CC[C@@H](C(C)(C)O)C[C@@H]12 [BETA-EUDESMOL] gave an Activity (Colletotrichum acutatum [4]) of 0 mm, an Activity (Colletotrichum fragariae [10]) of 0 mm and an Activity [12] of 0 mm.

Work on C=C1C=CC(C(C)C)CC1 (stereo not drawn) [BETA-PHELLANDRENE] yielded an Activity (Colletotrichum acutatum [4]) of 0 mm, an Activity (Colletotrichum fragariae [10]) of 0 mm and an Activity [12] of 0 mm.

For C=C1CCC2CC1C2(C)C (stereo not drawn) [BETA-PINENE], the Activity (Colletotrichum acutatum [4]) was 0 mm, the Activity (Colletotrichum fragariae [10]) was 0 mm and the Activity [12] was 0 mm.

O=C1C2CC=CCC2C(=O)N1SC(Cl)(Cl)Cl (stereo not given) [CAPTAN] gave an Activity (Colletotrichum acutatum [27]) of 11.5 mm, an Activity (Colletotrichum fragariae [24]) of 15 mm and an Activity [28] of 18.9 mm.

Cc1ccc(C(C)C)cc1O [CARVACROL] showed an inhibition of growth at 30 µM (Botrytis cinerea [29]) of 36.9%.

Cc1cc(C2CC2)nc(Nc2ccccc2)n1 [CYPRODINIL] was tested, and the Activity (Colletotrichum fragariae [24]) was 23 mm, the inhibition [25] was “Active” and the inhibition (Colletotrichum acutatum [26]) was “Active”.

In the case of CCCCCCCCCCCCCCCC(=O)O [PALMITIC ACID], the Activity (Colletotrichum acutatum [4]) is reported as 0 mm, the Activity (Colletotrichum fragariae [10]) is reported as 0 mm and the Activity [12] is reported as 0 mm.
